Active and inactive are the calls of the source. The calls are words filed in the database; no cut-off is given here.
Tests used:
MCF7-DOX [1] = assay: Cytotoxicity against human MCF7/Dox cells assessed as reduction in cell viability after 48 hrs by MTT assay; assay type: cell-based
[2] = Cytotoxicity against human MCF7/Dox cells assessed as cell survival at 12.5 uM after 48 hrs by MTT assay relative to control; assay type: cell-based; details: read-out: Survival
[3] = Reversal of P-gp-mediated multidrug resistance in human MCF7/Dox cells assessed as potentiation of doxorubicin-induced cytotoxicity by measuring doxorubicin IC50 at 12.5 uM after 48 hrs by MTT assay (reference value: 51.19 +/- 0.95 microM)
MCF7-DOX [4] = assay: Antitumour activity against human MCF7/Dox cells xenografted in Balb/c mouse assessed as tumour growth inhibition at 2 mg/kg measured after 30 days; assay type: functional, organism-based
[5] = Cytotoxicity against human H69 cells assessed as growth inhibition after 48 hrs by MTT assay; assay type: cell-based; details: H69 cells (NCI-H69)
[6] = Cytotoxicity against human H69AR cells assessed as growth inhibition after 48 hrs by MTT assay; assay type: cell-based
[7] = Cytotoxicity against MDCK2 cells assessed as growth inhibition after 48 hrs by MTT assay; assay type: cell-based, Canis lupus familiaris; details: dog, MDCK2 (MDCK-II) cells
[8] = Cytotoxicity against MDCK2 cells expressing BCRP assessed as growth inhibition after 48 hrs by MTT assay; assay type: ADME, cell-based, Canis lupus familiaris; details: dog, MDCK2 (MDCK-II) cells expressing BCRP
[9] = Cytotoxicity against human MCF7 cells assessed as growth inhibition after 48 hrs by MTT assay; assay type: cell-based
[10] = Cytotoxicity against human MCF7/Dox cells assessed as growth inhibition after 48 hrs by MTT assay; assay type: cell-based
[11] = biological target: Multidrug resistance-associated protein 1 (Homo sapiens, UniProt P33527); assay: Reversal of MRP-1 (unknown origin)-mediated multidrug resistance expressed in human H69AR cells assessed as potentiation of doxorubicin-induced cytotoxicity at 25 uM after 48 hrs by MTT assay; assay type: cell-based
Method in brief: (§1)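 Transporter selectivity screen by MTT in H69AR (MRP1-overexpressing) with doxorubicin, and in MDCK II BCRP with mitoxantrone. Compound tested at 12.5 and 25 µM alongside the cytostatic. Reversal read as decreased viability versus cytostatic alone.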

[12] = biological target: T1, Broad substrate specificity ATP-binding cassette transporter ABCG2 (Homo sapiens, UniProt Q9UNQ0); assay: Reversal of ABCG2 (unknown origin)-mediated multidrug resistance expressed in MDCK2 cells assessed as potentiation of mitoxantrone-induced cytotoxicity at 25 uM after 48 hrs by MTT assay; assay type: cell-based; method in brief: as §1
T1 sequence (Q9UNQ0 whole entry): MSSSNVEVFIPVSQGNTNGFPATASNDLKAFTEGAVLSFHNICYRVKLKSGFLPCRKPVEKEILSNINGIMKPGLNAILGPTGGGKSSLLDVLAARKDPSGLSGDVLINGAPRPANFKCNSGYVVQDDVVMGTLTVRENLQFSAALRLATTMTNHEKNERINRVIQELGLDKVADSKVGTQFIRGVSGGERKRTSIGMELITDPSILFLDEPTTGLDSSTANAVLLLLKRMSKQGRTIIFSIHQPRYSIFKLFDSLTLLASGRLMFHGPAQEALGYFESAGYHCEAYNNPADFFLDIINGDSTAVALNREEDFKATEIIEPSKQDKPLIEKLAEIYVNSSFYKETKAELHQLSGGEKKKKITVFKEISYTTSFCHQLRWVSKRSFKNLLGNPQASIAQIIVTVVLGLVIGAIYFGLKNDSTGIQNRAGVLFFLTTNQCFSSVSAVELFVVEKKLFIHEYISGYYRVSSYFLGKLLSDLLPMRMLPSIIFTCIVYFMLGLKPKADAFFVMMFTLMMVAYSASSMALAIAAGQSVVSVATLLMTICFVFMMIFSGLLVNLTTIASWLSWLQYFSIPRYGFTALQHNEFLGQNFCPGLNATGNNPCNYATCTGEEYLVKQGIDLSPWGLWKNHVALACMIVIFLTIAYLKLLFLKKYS

[13] = biological target: ATP-dependent translocase ABCB1 (Homo sapiens, UniProt P08183); assay: Reversal of P-gp mediated drug efflux in human MCF7/Dox cells assessed as increase in intracellular doxorubicin accumulation at 12.5 uM after 24 hrs by DAPI based fluorescence microscopic analysis; assay type: cell-based
Method in brief: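 MCF-7/DOX cells exposed to DOX 8 µM with or without compound at 12.5 µM. Nuclei stained with DAPI. Intracellular DOX red fluorescence imaged by fluorescence microscopy.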

MCF7-DOX [14] = assay: Down regulation of p-gp protein expression in human MCF7/Dox cells at 12.5 uM in presence of doxorubicin by Western blotting analysis; assay type: functional, cell-based; details: TDE = time-dependent effect
Method in brief: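 MCF-7/DOX cells exposed to compound (12.5 µM), DOX (8 µM), or the combination for 24 h and 48 h. P-gp protein measured by western blot. MCF-7 parental cells used as reference.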

MCF7-DOX [15] = assay: Down regulation of p-gp mRNA expression in human MCF7/Dox cells at 12.5 uM in presence of doxorubicin after 48 hrs by RT-PCR analysis; assay type: functional, cell-based
Method in brief: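 MCF-7/DOX cells exposed for 48 h to compound (12.5 µM), DOX (8 µM), or both. P-gp mRNA measured by RT-PCR versus control and DOX-alone groups.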

[16] = Toxicity in Balb/c mouse xenografted with human MCF7/Dox cells assessed as body weight at 5 to 15 mg/kg administered for 30 days and measured for every 2 days; assay type: organism-based; details: in vivo
MCF7-DOX [17] = assay: Antitumour activity against human MCF7/Dox cells xenografted in Balb/c mouse assessed as tumour growth inhibition at 5 to 15 mg/kg in presence of doxorubicin and measured after 30 days; assay type: functional, organism-based
[18] = Toxicity in Balb/c mouse xenografted with human MCF7/Dox cells assessed as effect on body weight at 5 to 15 mg/kg in presence of doxorubicin and measured after 30 days; assay type: organism-based; details: in vivo, 720 h
MCF7 [19] = assay: Antimigratory activity against human MCF7 cells after 24 hrs by wound healing assay; assay type: functional, cell-based
Method in brief: (§2)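 Wound-healing assay on confluent monolayers of MCF-7 or MCF-7/DOX cells. Cells treated 24 h, then wound width imaged and migration quantified against untreated control cells. Means ± SD, n = 3.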

MCF7-DOX [20] = assay: Antimigratory activity against human MCF7/Dox cells after 24 hrs by wound healing assay; assay type: functional, cell-based; method in brief: as §2
MCF7 [21] = assay: Antimigratory activity against human MCF7 cells after 36 hrs by crystal violet staining based transwell migration assay; assay type: functional, cell-based
Method in brief: (§3)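 Transwell migration assay with MCF-7 or MCF-7/DOX cells treated 36 h. Migrated cells quantified against untreated control cells. Means ± SD, n = 3.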

MCF7-DOX [22] = assay: Antimigratory activity against human MCF7/Dox cells after 36 hrs by crystal violet staining based transwell migration assay; assay type: functional, cell-based; method in brief: as §3
MCF7-DOX [23] = assay: Antitumour activity against human MCF7/Dox cells xenografted in Balb/c mouse assessed as reduction in tumour volume at 5 to 15 mg/kg and measured after 30 days; assay type: functional, organism-based
MCF7-DOX [24] = assay: Antitumour activity against human MCF7/Dox cells xenografted in Balb/c mouse assessed as reduction in tumour weight at 5 to 15 mg/kg and measured after 30 days; assay type: functional, organism-based

Chain of ATP-dependent translocase ABCB1 (P08183 whole entry): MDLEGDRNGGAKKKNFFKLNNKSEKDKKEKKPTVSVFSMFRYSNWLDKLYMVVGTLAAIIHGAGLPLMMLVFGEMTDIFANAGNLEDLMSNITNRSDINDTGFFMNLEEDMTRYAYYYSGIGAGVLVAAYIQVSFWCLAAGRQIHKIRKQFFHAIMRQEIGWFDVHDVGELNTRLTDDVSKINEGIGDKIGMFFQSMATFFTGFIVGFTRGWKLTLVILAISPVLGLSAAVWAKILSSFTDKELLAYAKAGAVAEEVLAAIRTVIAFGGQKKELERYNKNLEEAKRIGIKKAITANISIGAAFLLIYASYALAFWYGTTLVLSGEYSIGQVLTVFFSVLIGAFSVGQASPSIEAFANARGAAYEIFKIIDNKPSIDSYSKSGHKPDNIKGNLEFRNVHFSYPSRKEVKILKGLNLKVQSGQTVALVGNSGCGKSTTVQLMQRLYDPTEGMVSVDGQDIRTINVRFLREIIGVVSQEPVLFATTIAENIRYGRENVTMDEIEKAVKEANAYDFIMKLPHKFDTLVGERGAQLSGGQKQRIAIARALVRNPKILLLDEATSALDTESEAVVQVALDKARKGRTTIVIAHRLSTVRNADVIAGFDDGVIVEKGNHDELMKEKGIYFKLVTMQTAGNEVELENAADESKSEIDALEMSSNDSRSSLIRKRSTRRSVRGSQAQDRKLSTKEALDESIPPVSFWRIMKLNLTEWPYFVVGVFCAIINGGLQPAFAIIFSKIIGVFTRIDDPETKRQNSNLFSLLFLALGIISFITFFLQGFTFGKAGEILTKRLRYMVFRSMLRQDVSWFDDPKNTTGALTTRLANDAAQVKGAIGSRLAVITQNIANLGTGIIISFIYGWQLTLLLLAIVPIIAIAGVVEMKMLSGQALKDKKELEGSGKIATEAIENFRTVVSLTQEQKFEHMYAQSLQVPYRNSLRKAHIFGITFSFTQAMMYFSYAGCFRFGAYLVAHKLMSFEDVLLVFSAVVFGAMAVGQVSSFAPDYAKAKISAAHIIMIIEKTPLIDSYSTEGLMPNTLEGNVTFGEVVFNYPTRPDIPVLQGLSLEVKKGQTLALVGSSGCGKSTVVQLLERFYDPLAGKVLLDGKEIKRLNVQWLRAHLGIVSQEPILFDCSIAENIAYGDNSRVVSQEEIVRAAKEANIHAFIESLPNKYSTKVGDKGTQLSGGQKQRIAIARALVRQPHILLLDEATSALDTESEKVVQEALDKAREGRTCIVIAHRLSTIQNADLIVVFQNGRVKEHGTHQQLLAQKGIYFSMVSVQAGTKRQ
Chain of Multidrug resistance-associated protein 1 (P33527 whole entry): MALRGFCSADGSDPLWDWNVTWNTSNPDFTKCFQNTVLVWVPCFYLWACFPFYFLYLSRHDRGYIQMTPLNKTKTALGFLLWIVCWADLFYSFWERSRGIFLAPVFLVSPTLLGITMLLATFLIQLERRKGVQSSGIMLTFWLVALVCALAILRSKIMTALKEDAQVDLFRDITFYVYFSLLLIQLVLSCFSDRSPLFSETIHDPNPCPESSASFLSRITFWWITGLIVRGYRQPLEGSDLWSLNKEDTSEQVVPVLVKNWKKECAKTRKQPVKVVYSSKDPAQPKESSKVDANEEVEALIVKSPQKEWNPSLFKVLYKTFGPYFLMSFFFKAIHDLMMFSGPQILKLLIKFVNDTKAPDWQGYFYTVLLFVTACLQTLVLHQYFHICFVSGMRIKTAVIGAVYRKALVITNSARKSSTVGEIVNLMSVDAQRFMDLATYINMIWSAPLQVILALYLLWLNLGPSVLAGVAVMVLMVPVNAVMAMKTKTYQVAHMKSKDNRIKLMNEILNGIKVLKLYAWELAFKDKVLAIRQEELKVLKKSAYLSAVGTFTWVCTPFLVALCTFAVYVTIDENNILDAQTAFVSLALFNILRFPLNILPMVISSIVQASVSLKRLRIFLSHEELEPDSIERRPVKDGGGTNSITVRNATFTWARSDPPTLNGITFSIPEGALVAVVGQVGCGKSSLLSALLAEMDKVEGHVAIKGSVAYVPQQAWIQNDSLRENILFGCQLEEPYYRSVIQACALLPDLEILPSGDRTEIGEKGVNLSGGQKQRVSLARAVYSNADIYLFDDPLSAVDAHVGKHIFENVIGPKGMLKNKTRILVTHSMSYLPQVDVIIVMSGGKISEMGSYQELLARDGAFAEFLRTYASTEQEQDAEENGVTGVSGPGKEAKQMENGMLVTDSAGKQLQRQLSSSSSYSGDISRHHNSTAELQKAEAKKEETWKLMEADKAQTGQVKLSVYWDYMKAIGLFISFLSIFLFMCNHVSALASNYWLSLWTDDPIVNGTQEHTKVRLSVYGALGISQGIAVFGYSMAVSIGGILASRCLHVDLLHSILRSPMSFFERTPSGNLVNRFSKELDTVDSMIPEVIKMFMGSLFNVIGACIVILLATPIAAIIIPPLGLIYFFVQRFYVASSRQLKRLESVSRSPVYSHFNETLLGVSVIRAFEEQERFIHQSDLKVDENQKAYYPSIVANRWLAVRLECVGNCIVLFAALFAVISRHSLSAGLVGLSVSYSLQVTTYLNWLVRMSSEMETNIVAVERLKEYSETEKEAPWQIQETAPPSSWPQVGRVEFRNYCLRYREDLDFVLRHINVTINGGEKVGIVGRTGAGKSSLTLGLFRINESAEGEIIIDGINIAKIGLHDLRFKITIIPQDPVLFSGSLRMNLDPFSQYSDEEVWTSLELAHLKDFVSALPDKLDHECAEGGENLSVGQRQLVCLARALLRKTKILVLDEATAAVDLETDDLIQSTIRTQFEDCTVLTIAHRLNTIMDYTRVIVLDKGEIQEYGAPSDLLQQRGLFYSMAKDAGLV

Row | SMILES | IC50 (MCF7-DOX [1]) | viability at 48 h, 12.5 µM [2] | other results
1 | COc1cc(OC)c(C(=O)/C=C/c2cccc([N+](=O)[O-])c2)c(O)c1CC=C(C)C | 57 µM | > 99% | IC50 [3]: 8.83 µM
2 | COc1cc(OC)c(C(=O)/C=C/c2cccc(C(F)(F)F)c2)c(O)c1CC=C(C)C | 66.6 µM | 91.6% | –
3 | CCc1c(OC)cc(OC)c(C(=O)/C=C/c2cccc(N3CCNCC3)c2)c1O | > 100 µM | 89.5% | –
4 | COc1cc(O)c(C(=O)/C=C/c2cccc(N3CCNCC3)c2)c(OC)c1 | 99.2 µM | > 99% | –
5 | COc1cc(OC)c(C(=O)/C=C/c2ccc(N3CCNCC3)cc2)c(O)c1CC=C(C)C | 57.8 µM | 98.3% | IC50 [3]: 14.84 µM
6 | COc1cc(OC)c(C(=O)/C=C/c2cccc(N3CCNCC3)c2)c(O)c1C | 98.7 µM | 95.8% | IC50 [3]: 4 µM
7 | COc1cccc(/C=C/C(=O)c2c(OC)cc(OC)c(CC=C(C)C)c2O)c1 | 49.2 µM | > 99% | –
8 | COc1cc(OC)c(C(=O)/C=C/c2cc(OC)c(OC)c(OC)c2)c(O)c1CC=C(C)C | 74.9 µM | 90.8% | IC50 [3]: 26.56 µM
9 | COc1ccc(/C=C/C(=O)c2c(OC)cc(OC)c(CC=C(C)C)c2O)cc1 | 46.9 µM | > 99% | –
10 | COc1cccc2c1C(=O)c1c(O)c3c(c(O)c1C2=O)C[C@@](O)(C(=O)CO)C[C@@H]3O[C@H]1C[C@H](N)[C@H](O)[C@H](C)O1 | – | – | inhibition (MCF7-DOX [4]): inactive
11 | CCCCc1c(OC)cc(OC)c(C(=O)/C=C/c2cccc(N3CCNCC3)c2)c1O | > 100 µM | 91.6% | –
12 | COc1cc(OC)c(C(=O)/C=C/c2cccc(N3CCNCC3)c2)c(O)c1CC=C(C)C | 99.9 µM | > 99% | GI50 at 48 h [5]: > 100 µM; GI50 at 48 h [6]: 91.7 µM; GI50 at 48 h [7]: > 100 µM; GI50 at 48 h [8]: > 100 µM; GI50 at 48 h [9]: > 100 µM; GI50 at 48 h [10]: > 100 µM; inhibition (INH) [11]: Not Active; inhibition (INH) [12]: Not Active; inhibition (INH) [13]: Active; inhibition (MCF7-DOX [14]): Tde; inhibition (MCF7-DOX [15]): Active; Activity [16]: Non-Toxic; TGI (MCF7-DOX [17]): Active; Activity [18]: Non-Toxic; inhibition (MCF7 [19]): Active; inhibition (MCF7-DOX [20]): Active; inhibition (MCF7 [21]): Active; inhibition (MCF7-DOX [22]): Active; inhibition (MCF7-DOX [23]): inactive; inhibition (MCF7-DOX [24]): inactive
13 | COc1cc(OC)c(C(=O)/C=C/c2cccc(Cl)c2)c(O)c1CC=C(C)C | 59.5 µM | > 99% | –
14 | COc1cc(OC)c(C(=O)/C=C/c2ccc(Cl)cc2)c(O)c1CC=C(C)C | 43.4 µM | 90.1% | –
15 | COc1cc(O)c(C(=O)/C=C/c2cccc(N3CCN(C)CC3)c2)c(OC)c1 | 62.2 µM | > 99% | –
16 | COc1cc(OC)c(C(=O)/C=C/c2cccc(F)c2)c(O)c1CC=C(C)C | 45.4 µM | 92.7% | –
17 | COc1cc(OC)c(C(=O)/C=C/c2cccc(N3CCN(C)CC3)c2)c(O)c1CC=C(C)C | > 100 µM | > 99% | IC50 [3]: 23.59 µM

Row | SMILES | IC50 (MCF7-DOX [1]) | viability at 48 h, 12.5 µM [2] | other results
18 | COc1c(C)c(O)c(C)c(O)c1C(=O)/C=C/c1ccccc1 | 46.8 µM | 86% | –
19 | COc1ccc(C(=O)/C=C/c2cccc(N3CCNCC3)c2)c(OC)c1 | 95 µM | 96.4% | –
20 | COc1cc(OC)c(C(=O)/C=C/c2ccc(F)cc2)c(O)c1CC=C(C)C | 53.7 µM | 94.3% | IC50 [3]: 17.96 µM
21 | COc1cc(OC)c(C(=O)/C=C/c2ccc(C(F)(F)F)cc2)c(O)c1CC=C(C)C | 73.7 µM | > 99% | IC50 [3]: 23.59 µM
22 | COc1cc(OC)c(C(=O)/C=C/c2ccc(N(C)C)cc2)c(O)c1CC=C(C)C | > 100 µM | > 99% | –
23 | COc1cc(O)c(C(=O)/C=C/c2cccc(N3CCOCC3)c2)c(OC)c1 | > 100 µM | > 99% | –
24 | COc1cc(O)c(C(=O)/C=C/c2ccc(N3CCNCC3)cc2)c(OC)c1 | 67.5 µM | 94.2% | IC50 [3]: 16.62 µM
25 | CCCc1c(OC)cc(OC)c(C(=O)/C=C/c2cccc(N3CCNCC3)c2)c1O | > 100 µM | > 99% | –
26 | COc1cc(O)c(C(=O)/C=C/c2cccc(N3CCN(C(=O)OC(C)(C)C)CC3)c2)c(OC)c1 | 56.7 µM | 85.4% | IC50 [3]: 39.95 µM
27 | COc1cc(OC)c(C(=O)/C=C/c2ccc(N3CCN(C(=O)OC(C)(C)C)CC3)cc2)c(O)c1CC=C(C)C | > 100 µM | > 99% | –
28 | COc1cc(OC)c(C(=O)/C=C/c2ccc(OC)c(OC)c2OC)c(O)c1CC=C(C)C | 62.6 µM | 91.9% | –
29 | COc1cc(OC)c(C(=O)/C=C/c2cccc(N3CCOCC3)c2)c(O)c1CC=C(C)C | > 100 µM | > 99% | –
30 | COc1cc(O)c(C(=O)/C=C/c2cccc(N3CCN(C(=O)c4ccc(OC)c(OC)c4)CC3)c2)c(OC)c1 | > 100 µM | > 99% | –
31 | COc1cc(OC)c(C(=O)/C=C/c2cccc(N3CCN(C(=O)OC(C)(C)C)CC3)c2)c(O)c1CC=C(C)C | 42.6 µM | 93% | –
32 | COc1cc(O)c(C(=O)/C=C/c2ccc(N3CCN(C(=O)OC(C)(C)C)CC3)cc2)c(OC)c1 | 47.3 µM | 90.6% | –
33 | CCCCCc1c(OC)cc(OC)c(C(=O)/C=C/c2cccc(N3CCNCC3)c2)c1O | > 100 µM | 93.6% | –
34 | COc1cc(OC)c(C(=O)/C=C/c2ccccc2)c(O)c1CC=C(C)C | 65.4 µM | 90.6% | IC50 [3]: 20.64 µM
